Assay results taken from ChEMBL document CHEMBL1135941, “Synthesis and biological activity of the new 5-fluorocytosine derivatives, 5'-deoxy-N-alkyloxycarbonyl-5-fluorocytosine-5'-carboxylic acid” (Bioorg Med Chem Lett, 2002).
≈ marks a conversion by molar mass, not a printed value. Where “and” joins values, the source holds several entries; their conditions need not be identical. Equal values may be shown once.

Experiments:
A549 = assay: Inhibitory concentration of compound for cytotoxicity against […] human lung cells was determined; type: functional, cell-based
In short: (§1)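 MTT cytotoxicity assay on human cancer cell lines: A549 (lung), SK-OV-3 (ovarian), HCT15 (colon) and SK-MEL-2 (melanoma). Cells were incubated with compound for 3 days before the MTT read-out. Activity is reported as IC50 in μg/mL.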

SK-OV-3 = assay: Inhibitory concentration of compound for cytotoxicity against SK-OV-3 human ovarian cells was determined; type: functional, cell-based; in short: as §1
[1] = Toxicity by oral administration of single dose in mice; details: mouse, in vivo
SK-MEL-2 = assay: Inhibitory concentration of compound for cytotoxicity against SK-MEL-2 human melanoma cells was determined; type: functional, cell-based; in short: as §1
HCT-15 = assay: Inhibitory concentration of compound for cytotoxicity against HCT15 human colon cells was determined; type: functional, cell-based; in short: as §1
Mus musculus [2] = assay: In vivo mean survival time of L1210 leukemic BDF1 mice when compound (0.67 mmol/kg/day) was administered orally
Mus musculus [3] = assay: In vivo mean survival time of L1210 leukemic BDF1 mice when compound (0.016 mmol/kg/day) was administered orally
Mus musculus [4] = assay: In vivo mean survival time of L1210 leukemic BDF1 mice when compound (0.0032 mmol/kg/day) was administered orally
[5] = Toxicity by oral administration of single dose in mice for 21 days; details: mouse, in vivo, 504 h
Mus musculus [6] = assay: Percent increase in life span of L1210 leukemic BDF1 mice when compound (0.15 nmol/kg/day) was administered intravenously; type: functional
Mus musculus [7] = assay: In vivo mean survival time of L1210 leukemic BDF1 mice when compound (0.23 nmol/kg/day) was administered intravenously; type: functional

SMILES	IC50 (A549)	IC50 (SK-OV-3)	LD50 [1]	IC50 (SK-MEL-2)	IC50 (HCT-15)	MST (Mus musculus [2])	MST (Mus musculus [3])	MST (Mus musculus [4])	LD50 [5]	ILS (Mus musculus [6])	MST (Mus musculus [7])
C#CCOC(=O)Nc1nc(=O)n(C2O[C@H](C(=O)O)[C@@H](O)[C@H]2O)cc1F (stereo partly specified)	0.005 µg/mL (≈ 0.014 µM)	0.005 µg/mL (≈ 0.014 µM)	12 mg/kg	0.007 µg/mL (≈ 0.0196 µM)	0.04 µg/mL (≈ 0.112 µM)	–	–	–	–	–	–
CCCCCOC(=O)Nc1nc(=O)n(C2O[C@H](C(=O)O)[C@@H](O)[C@H]2O)cc1F (stereo partly specified)	0.17 µg/mL (≈ 0.437 µM)	0.03 µg/mL (≈ 0.0771 µM)	–	0.03 µg/mL (≈ 0.0771 µM)	0.12 µg/mL (≈ 0.308 µM)	11.3 days	–	–	–	–	–
O=C(Nc1nc(=O)n(C2O[C@H](C(=O)O)[C@@H](O)[C@H]2O)cc1F)Oc1ccccc1 (stereo partly specified)	0.55 µg/mL (≈ 1.39 µM)	0.12 µg/mL (≈ 0.304 µM)	–	0.1 µg/mL (≈ 0.253 µM)	0.39 µg/mL (≈ 0.987 µM)	–	–	–	–	–	–
O=C(Nc1nc(=O)n(C2O[C@H](C(=O)O)[C@@H](O)[C@H]2O)cc1F)OCc1ccccc1 (stereo partly specified)	0.37 µg/mL (≈ 0.904 µM)	0.07 µg/mL (≈ 0.171 µM)	–	0.1 µg/mL (≈ 0.244 µM)	0.17 µg/mL (≈ 0.415 µM)	–	–	–	–	–	–
CCOC(=O)Nc1nc(=O)n(C2O[C@H](C(=O)O)[C@@H](O)[C@H]2O)cc1F (stereo partly specified)	0.49 µg/mL (≈ 1.41 µM)	0.16 µg/mL (≈ 0.461 µM)	–	0.16 µg/mL (≈ 0.461 µM)	0.47 µg/mL (≈ 1.35 µM)	–	–	–	–	–	–
C=CCOC(=O)Nc1nc(=O)n(C2O[C@H](C(=O)O)[C@@H](O)[C@H]2O)cc1F (stereo partly specified)	0.04 µg/mL (≈ 0.111 µM)	0.008 µg/mL (≈ 0.0223 µM)	650 mg/kg	0.008 µg/mL (≈ 0.0223 µM)	0.032 µg/mL (≈ 0.0891 µM)	–	24.8 days	22.1 days	22 mg/kg/day	–	–
O=c1[nH]cc(F)c(=O)[nH]1 [FLUOROURACIL]	0.26 µg/mL (≈ 2 µM)	0.03 µg/mL (≈ 0.231 µM)	–	0.63 µg/mL (≈ 4.84 µM)	0.11 µg/mL (≈ 0.846 µM)	–	–	–	–	87.5% and 62.5%	16.5 days and 14.3 days
